Data reported in ChEMBL document CHEMBL3271964, “Synthesis and biological activity of new 2-nitroimidazole derivatives” (J Med Chem, 1978).
≈ marks a conversion by molar mass, not a printed value. Calls of active or inactive are those of the source.

Columns and labels:
[1] = Therapeutic index, ratio of LD50 for po dosed mouse to ED50 for Trichomonas vaginalis infected in po dosed mouse; type: organism-based; conditions: in vivo, read-out: Ratio LD50/ED50
How it was run: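 Ratio of two mouse values, both dosed orally. The LD50 comes from acute toxicity, with compounds suspended in aqueous 0.5% Methocel 90-HG. The ED50 comes from subcutaneous T. vaginalis infection treated orally. The ED50 vehicle varied by compound: suspension in aqueous 0.75% sodium carboxymethylcellulose, DMF-H2O, DMF-phosphate buffer pH 7.38, or H2O.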

Streptococcus pyogenes = test: Antimicrobial activity against Streptococcus pyogenes C 203 by microtitre method; type: functional
Mus musculus [2] = test: Toxicity in CF1 mouse assessed as reduction in spontaneous activity at 10 to 600 mg/kg, po by Irwin test; type: organism-based; parameters: dose 10-600 mg/kg, route oral; conditions: in vivo
How it was run: (§1)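 Irwin observational method in male CF1 mice (19–22 g). Oral dosing of a suspension in 0.5% Methocel 90-HG at 10 mL/kg, up to 600 mg/kg; controls received saline. Directly observable behavioural and autonomic changes were scored, with the threshold dose for onset recorded.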

[3] = system: Mycoplasmoides gallisepticum; test: Antimicrobial activity against Mycoplasma gallisepticum S6 Weybridge by broth dilution method; type: functional
Mus musculus [4] = test: Toxicity in CF1 mouse assessed as reduction in curiosity at 10 to 600 mg/kg, po by Irwin test; type: organism-based; parameters: dose 10-600 mg/kg, route oral; conditions: in vivo; how it was run: as §1
Mus musculus [5] = test: Toxicity in CF1 mouse assessed as cyanosis at 10 to 600 mg/kg, po by Irwin test; type: organism-based; parameters: dose 10-600 mg/kg, route oral; conditions: in vivo; how it was run: as §1
Mus musculus [6] = test: Toxicity in CF1 mouse assessed as flaccid paralysis at 600 mg/kg, po by Irwin test; type: organism-based; parameters: dose 600 mg/kg, route oral; conditions: in vivo; how it was run: as §1
Staphylococcus aureus = test: Antimicrobial activity against Staphylococcus aureus Tour by microtitre method; type: functional
Clostridium perfringens = test: Antimicrobial activity against Clostridium perfringens ISS 30543 by broth dilution method; type: functional
Mus musculus [7] = test: Toxicity in CF1 mouse assessed as reduction in opening of eyelid at 10 to 600 mg/kg, po by Irwin test; type: organism-based; parameters: dose 10-600 mg/kg, route oral; conditions: in vivo; how it was run: as §1
Mus musculus [8] = test: Toxicity in CF1 mouse assessed as ataxia at 10 to 600 mg/kg, po by Irwin test; type: organism-based; parameters: dose 10-600 mg/kg, route oral; conditions: in vivo; how it was run: as §1
Mus musculus [9] = test: Inhibition of strychine sulfate/pentetrazole-induced death in CF1 mouse at 300 to 600 mg/kg, po administered 60 mins prior to strychine sulfate/pentetrazole challenge; type: functional, organism-based
Mus musculus [10] = test: Toxicity in CF1 mouse assessed as reduction in respiratory rate at 10 to 600 mg/kg, po by Irwin test; type: organism-based; parameters: dose 10-600 mg/kg, route oral; conditions: in vivo; how it was run: as §1
Mus musculus [11] = test: Toxicity in CF1 mouse assessed as reduction in body tone at 10 to 600 mg/kg, po by Irwin test; type: organism-based; parameters: dose 10-600 mg/kg, route oral; conditions: in vivo; how it was run: as §1
Mus musculus [12] = test: Toxicity in CF1 mouse assessed as change in sleeping time at 600 mg/kg, po administered 30 mins prior to hexobarbital sodium challenge relative to vehicle-treated control; type: organism-based; parameters: dose 600 mg/kg, route oral; conditions: in vivo, 0.5 h
How it was run: (§2)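 Male CF1 mice (19–22 g), groups of 30, given oral doses as a 0.5% Methocel 90-HG suspension at 10 mL/kg; saline controls (90 animals). Hexobarbital sodium 75 mg/kg ip given 30 min later, at 25–26 °C. Sleeping time given as mean ± SE and as % change vs controls; Dunnett's t test.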

Trichomonas vaginalis [13] = test: Antimicrobial activity against Trichomonas vaginalis by broth dilution method; type: functional
Mus musculus [14] = test: Toxicity in CF1 mouse assessed as reduction in heart rate at 10 to 600 mg/kg, po by Irwin test; type: organism-based; parameters: dose 10-600 mg/kg, route oral; conditions: in vivo; how it was run: as §1
Mus musculus [15] = test: Toxicity in CF1 mouse assessed as change in sleeping time at 300 mg/kg, po administered 30 mins prior to hexobarbital sodium challenge relative to vehicle-treated control; type: organism-based; parameters: dose 300 mg/kg, route oral; conditions: in vivo, 0.5 h; how it was run: as §2
Trichomonas vaginalis [16] = test: Antimicrobial activity against Trichomonas vaginalis infected in po dosed mouse; type: functional
How it was run: (§3)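 Mice infected subcutaneously, then dosed orally. Vehicle depended on compound: suspension in aqueous 0.75% sodium carboxymethylcellulose, DMF-H₂O, DMF-phosphate buffer pH 7.38, or water. ED₅₀ determined, with metronidazole run in parallel. The relative value is ED₅₀ (test) / ED₅₀ (metronidazole).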

Trichomonas vaginalis [17] = test: Antimicrobial activity against Trichomonas vaginalis infected in po dosed mouse relative to metronidazole; type: functional; how it was run: as §3
Mus musculus [18] = test: Toxicity in CF1 mouse assessed as change in sleeping time at 1 mg/kg, po administered 30 mins prior to hexobarbital sodium challenge relative to vehicle-treated control; type: organism-based; parameters: dose 1 mg/kg, route oral; conditions: in vivo, 0.5 h
[19] = Acute toxicity in po dosed mouse; type: organism-based; conditions: in vivo
How it was run: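 Acute toxicity in mice by the oral route. Compounds were given as suspensions in aqueous 0.5% Methocel 90-HG.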

SMILES	selectivity ratio [1]	MIC (Streptococcus pyogenes) [µg/mL]	MIC [3] [µg/mL]	MIC (Staphylococcus aureus) [µg/mL]	MIC (Clostridium perfringens) [µg/mL]	MIC (Trichomonas vaginalis [13]) [µg/mL]	ED50 (Trichomonas vaginalis [16]) [mg/kg]	Ratio ED50 (Trichomonas vaginalis [17])	LD50 [19] [mg/kg]	also measured
Cc1ncc([N+](=O)[O-])n1CCO [METRONIDAZOLE]	658	> 300	> 300	> 300	0.6 (≈ 3.51 µM)	5 (≈ 29.2 µM)	–	–	–	Activity (Mus musculus [2]): Toxic; Activity (Mus musculus [4]): Toxic; Activity (Mus musculus [5]): Toxic; Activity (Mus musculus [6]): Toxic; Activity (Mus musculus [7]): Toxic; Activity (Mus musculus [8]): Toxic; inhibition (Mus musculus [9]): Active; Activity (Mus musculus [10]): Toxic; Activity (Mus musculus [11]): Toxic; Activity (Mus musculus [12]): 55.9%; Activity (Mus musculus [14]): Toxic; Activity (Mus musculus [15]): 29.2%
Cn1c(C(C)(C)O)cnc1[N+](=O)[O-]	423	> 300	40 (≈ 216 µM)	100 (≈ 540 µM)	25 (≈ 135 µM)	25 (≈ 135 µM)	1.65	0.28	–	–
CN(C)CCCN1c2ccccc2Sc2ccc(Cl)cc21.Cl [CHLORPROMAZINE HYDROCHLORIDE]	–	–	–	–	–	–	–	–	–	Activity (Mus musculus [18]): 57.7%
Cn1c(C(C)(C)OC(=O)c2ccccc2)cnc1[N+](=O)[O-]	–	100 (≈ 346 µM)	50 (≈ 173 µM)	100 (≈ 346 µM)	3.1 (≈ 10.7 µM)	> 100	16.2	1.62	–	–
Cn1c(C(C)(C)OC(N)=O)cnc1[N+](=O)[O-]	156	100 (≈ 438 µM)	> 100	> 100	10 (≈ 43.8 µM)	10 (≈ 43.8 µM)	5.74	0.4	900	–
O=[N+]([O-])c1cncn1CCN1CCOCC1 [NIMORAZOLE]	40	> 300	> 300	> 300	0.6 (≈ 2.65 µM)	12.5 (≈ 55.3 µM)	37.9	4.66	1530	–
